For this data set, the system named is MS2 coat protein. Description: apparent Kd, MS2 coat protein; higher = weaker binding; RNA-MaP array; FMN 200 µM where present. The procedure, abridged:
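In 100 mM Tris-HCl pH 7.5, 80 mM KCl, 4 mM MgCl2, BSA, DTT, yeast tRNA and Tween-20, SNAP-549-labelled MS2 coat protein was titrated from 0.7 or 1.5 nM, doubling to 3 µM, over designs transcribed by stalled E. coli RNA polymerase on Illumina sequencing-chip clusters. This was done first without ligand, then with ligand held constant. After green signal was normalised to red-channel RNA signal and control-cluster median Fmax, the apparent Kd was taken as the median of filtered per-cluster binding-curve fits.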

The mark [1] stands for this setting: designed as: OFF switch for flavin mononucleotide, no ligand.
The mark [2] stands for this setting: ligand present: flavin mononucleotide, designed as: OFF switch for flavin mononucleotide.
Where [3] appears, read: designed as: ON switch for flavin mononucleotide, no ligand.
[4] abbreviates: ligand present: flavin mononucleotide, designed as: ON switch for flavin mononucleotide.

For orientation: apparent Kd means the concentration giving half-maximal binding under the conditions of the assay.

With “AACUCACAUGAGGAUCACCCAUGUGAGGAUAUAUAAAUAUAUAUGUUAUUGUAUGUUUGUAGAAGGCGCGUGAU”, the “apparent Kd” value under setting [1] is 38.6 nM and the “apparent Kd” value under setting [2] was found to be 43.1 nM.

With “AAAACAUGAGGAUCACCCAUGUAAAGAUCAAUUAAAAUGAGUGAGGAUAUACUAAAUUAUUUAUAGUAGAAGGCACUGGGUACA”, the “apparent Kd” value came out at 25 nM under setting [3] and 26.3 nM under setting [4].

On to “GGAUCGAAAGUGAGGAUAUGCUGGUCCUUGGAUCAGCAGAAGGCACAUGAGGAUCACCCAUGUGAUUUCGAUCC”, for which the “apparent Kd” value by setting is: under setting [1], 16.6 nM; under setting [2], 25 nM.

Regarding “GUUUCACAUGAGGAUCACCCAUGUGAGGAUAUGGACUUAUUGGCAAUAGUCGAUGGGUUCAGAAGGCGCGUGAU”, the “apparent Kd” value under setting [1] was determined as 67.9 nM and the “apparent Kd” value under setting [2] amounted to 71.2 nM.

For the sequence “GUAGAGUAAGGAUAUACAGAAUAGGAUAGAAUGGUUAGAAUGUAGAAGGUACAUGAGGAUCACCCAUGUAAUGU”, the “apparent Kd” value runs as follows: under setting [1], 19.7 nM; under setting [2], 18.4 nM.

Turning to “GUGUACGGAGGAUAUAUGUGGGCAGCAUACGCUGCAGCUUCACAUGAGGAUCACCCAUGUAGAAGGCUGUGCAC”, the “apparent Kd” value runs as follows: under setting [1], 23.2 nM; under setting [2], 131 nM.

Take “GGUACUCAAAGAGUACCAAUACGAACAUGAGGAUCACCCAUGUAGGAUAUGCUACUCAAAGAGUAGCAGAAGGAUAUGUGCCUA”: the “apparent Kd” value under setting [1] is 14.7 nM and the “apparent Kd” value under setting [2] was determined as 15.3 nM.

In the case of “UGGCCGAAGUUAGGAUAUUGGUUAGGGACGGACUAAGAAGGAGCACAUACAUGAGGAUCACCCAUGUUAGAAGGUUGUCCUCCA”, the “apparent Kd” value worked out at 15.5 nM under setting [1] and 13.7 nM under setting [2].

For “CUCUUGUGAGGAUAUCAGGUGUGCUAGCGUACUGGUACAUCUGAGAAGGCACAUGAGGAUCACCCAUGUUUCUU”, the “apparent Kd” value by setting is: under setting [1], 97.7 nM; under setting [2], 72.3 nM.

Regarding “AGAUGGUAGAUAGGAUAUCAUGUGCUGACAUGAGGAUCACCCAUGUAGGGACGUCAGUCCAAUUAUGAGAAGGAUCUACCAUCU”, the “apparent Kd” value by setting is: under setting [3], 61 nM; under setting [4], 39.3 nM.

Consider “GAGAAGUCAGGAUAUGCAUGGCGGGACUUGCGUCGUGGCGUGCAGAAGGGACAUGAGGAUCACCCAUGUGGAGA”, for which the “apparent Kd” value worked out at 125 nM under setting [1] and 291 nM under setting [2].

Regarding “UUUAUGGGACAGAAGGGCAUUUACAUGAGGAUCACCCAUGUUCAUCAUUGCAGGAUAUGUAUUACAUGAGGAUCACCUAUGUAC”, the “apparent Kd” value under setting [3] stood at 74.9 nM and the “apparent Kd” value under setting [4] was 24.4 nM.

For the sequence “GCUCGAUGUGCUGAAAACAUGAGGAUCACCCAUGUAAAUGAUCAGGAUAUUUACGUGCUUUAUGUAGAGAAGGGAUCAUCGAGC”, the “apparent Kd” value amounted to 260 nM under setting [3] and 78.3 nM under setting [4].

For “AGGUGUAGAGGAUAUCGAGUUCUUUACAUGAGGAUCACCCAUGUCCUGGGCACCCAGGACUGAGAAGGCUACACCA”, the “apparent Kd” value reads like this: under setting [1], 478 nM; under setting [2], 180 nM.

For “UGUAUGGACAGAGGAUAUACAGAUAGGAUCUACUAUCAAACAGUCCUUACAUGAGGAUCACCCAUGUAGAAGGCUGUCCAUACU”, the “apparent Kd” value was found to be 19.4 nM under setting [1] and 85.8 nM under setting [2].

Regarding “CUAUUGUGAGGAUAUCAGGUGUGCUAGCGUACUGGUACAUCUGAGAAGGCACAUGAGGAUCACCCAUGUUUCUU”, the “apparent Kd” value was 19.3 nM under setting [1] and 56.2 nM under setting [2].

Regarding “GAAGCAUCCAAUAACAUGAGGAUCACCCAUGUCAAAAGACGGGAGGAUAUUGAUCUGAAGAAGAUCAAGAAGGCCUGGUGCUAA”, the “apparent Kd” value reads like this: under setting [3], 10.1 nM; under setting [4], 7.35 nM.

Regarding “AUUAAUAAUCGAGGAUAUCACGUCGAAUAGACGUGAGAAGGCGAUCAUAACAUGAGGAUCACCCAUGUAUUACAUGAAGUUAAU”, the “apparent Kd” value reads like this: under setting [3], 27.5 nM; under setting [4], 23.9 nM.

“GUUGUGUAUGUAGGAUAUGCGAAGCAAAGCUUCGCAGAAGGACAUGAGGAUCACCCAUGUAUUGCAGCCUGCAAUCAGGCUGCU”: the “apparent Kd” value stood at 41.6 nM under setting [1] and 175 nM under setting [2].

Take “UGAAAGCUAGGAUAUACAUGAGGAUCACCCAUGUACCGGCUUGGCCCUGGUCCAAAGUGUAGAAGGAGCACGCC”: the “apparent Kd” value is, setting by setting: under setting [1], 28.2 nM; under setting [2], 50.3 nM.

Regarding “GGUGCAGUGUAGAAGGCAGAUCUGAUUCAGAUCUGAGGAUAUACAUGAGGAUCACCCAUGUUAUGCACCAGCACGAGAGUGCAA”, the “apparent Kd” value under setting [1] was 6.28 nM and the “apparent Kd” value under setting [2] amounted to 8.76 nM.

On to “AAAAAACAAGGAUAUACGCAGGAGGGUUGUCUUAAUUUUUGACAUGAGGAUCACCCAUGUAGAAGGUGUUAAAA”, for which the “apparent Kd” value reads like this: under setting [1], 237 nM; under setting [2], 507 nM.

As for “ACAUGAUCAGGAUAUACAUGAGGAUCACCCAUGUAUAUAAAAAAAAAACUUUCUUCAUGUAGAAGGGAUCUUGU”, the “apparent Kd” value is, setting by setting: under setting [1], 16.6 nM; under setting [2], 26.3 nM.

Regarding “UGCCUGCAGUCAGGAUAUGAUAACUGGGUAUGGUCUUUGUAACGACAUGAGGAUCACCCAUGUUUUUAGAAGGGACGUGUCAGC”, the “apparent Kd” value is, setting by setting: under setting [1], 363 nM; under setting [2], 127 nM.

For the sequence “GAGGAACAUGAGGAUCACCCAUGUGAGGAUAUGCAUAGCGAGGUAGUAGAAGUUGAAUGCAGAAGGUACACGGA”, the “apparent Kd” value by setting is: under setting [1], 36 nM; under setting [2], 30.3 nM.

As to “UCCUUGUAAGGAUAUCGACGGCUACUCAAUUAAGCCGAUGCUGAGAAGGUACAUGAGGAUCACCCAUGUCUGGU”, the “apparent Kd” value under setting [1] was 52.1 nM and the “apparent Kd” value under setting [2] came to 275 nM.

As to “UAGCAAACGACCUGUGUGUGACAUGAGGAUCACCCAUGUUAGAGAAGGCCGAUAGCGCCGCGUACGGAGGAUAUCUGACAGGGA”, the “apparent Kd” value under setting [1] worked out at 24.1 nM and the “apparent Kd” value under setting [2] came to 30.3 nM.

For “CGCAACUCUUCACAUGUAAACAUGAGGAUCACCCAUGUAAUGAGAAGGAGGAAGAAGAGAGAUUCCUAGGAUAUCAGAGUUGCG”, the “apparent Kd” value runs as follows: under setting [1], 6.83 nM; under setting [2], 6.52 nM.

“CCGGAAUCCUAGGAUAUGCUAGACGAAAGUCUAGCAGAAGGAGGAACAUGAGGAUCACCCAUGUGUCCUACCGG”: the “apparent Kd” value was found to be 18.6 nM under setting [1] and 25 nM under setting [2].

In the case of “UGGUACUAGGGAGGAUAUGGGAAGAUACAUGAGGAUCACCCAUGUUUAAGAAUGACGAGAGGCAACUAGAAGGCCCUAGUACCU”, the “apparent Kd” value under setting [3] was determined as 328 nM and the “apparent Kd” value under setting [4] was 25.9 nM.

In the case of “CUAAAUCAUGUAGGAUAUGCAUGGCGAAGCUACGCAGAAGGACAUGAGGAUCACCCAUGUCUGUCCGACUGCGUACAGUCGGAC”, the “apparent Kd” value runs as follows: under setting [1], 21.6 nM; under setting [2], 114 nM.

“UGUGUGUGGGCAGGAUAUGCAUGAAGAUGUAUGAUGUAGUGUGAUGUAACAUGAGGAUCACCCAUGUAGAAGGGCCGGUGUGUG”: the “apparent Kd” value under setting [1] was 116 nM and the “apparent Kd” value under setting [2] worked out at 139 nM.

Take “AAGCGAAAGCUAAAAUAUCUAUCAGAGGAUAUUUAUGAUACAUGAGGAUCACCCAUGUGGCGCUGGGAGAAGGCUGAUAGAUAA”: the “apparent Kd” value turned out to be 12.9 nM under setting [3] and 6.79 nM under setting [4].

Take “AUAUGAUAGAUAGGAUAUACUGAGGUUGAAUGGGUAGAAGGAUCGAUAGGGAAGAAUACAUGAGGAUCACCCAUGUUGUGGAUU”: the “apparent Kd” value stood at 76.9 nM under setting [3] and 57.8 nM under setting [4].

For “UUGGACGUCGUAGGAUAUGUAGGAUCUUCCUACAUGAGGAUCACCCAUGUUGACAUGGAAGAAGGACAGAAGGACGAUGUCCAU”, the “apparent Kd” value runs as follows: under setting [3], 6.88 nM; under setting [4], 4.77 nM.

In the case of “AUUAAACAUGAGGAUCACCCAUGUGAGGAUAUGCAAAAAAAAUUAUAUUAAAAAAAAAGCAGAAGGCACAUAUA”, the “apparent Kd” value was found to be 54.7 nM under setting [1] and 94.6 nM under setting [2].

Regarding “AACGAGGCAGGAUAUACAUGAGGAUCACCCAUGUGCUUGCAUGGCGUGGGAAGUCAACGUAGAAGGGCCAUGCC”, the “apparent Kd” value is, setting by setting: under setting [1], 75.7 nM; under setting [2], 89.4 nM.

Consider “GUUGGUUAUGUAGGAUAUGCGAGGCGAGCCUAAGCAGAAGGACAUGAGGAUCACCCAUGUAUUGCGGUCUGCGUUCAGAUCGCU”, for which the “apparent Kd” value is 36.2 nM under setting [1] and 156 nM under setting [2].

Take “CCAACCGGCACCGGUUGAACAUGAGGAUCACCCAUGUACUCCAGAAGGCCGCCCAAGAACGGAGUGGAGGAUAUGGAGGUUCUC”: the “apparent Kd” value by setting is: under setting [3], 15.5 nM; under setting [4], 12 nM.

Consider “AUUAUAUAGAUAGGAUAUUGAUUAUUAUUUUAACAUGAGGAUCACCCAUGUAGCCUUAUGUAUAACAAGAAGGAUCAUUUAUUA”, for which the “apparent Kd” value is 161 nM under setting [1] and 181 nM under setting [2].

For “CUGAUGUGAGGAUAUCUAAAAGAAACUGGGCAAAUACCCAGAGAGAAGGCACAUGAGGAUCACCCAUGUAACGA”, the “apparent Kd” value is, setting by setting: under setting [1], 21.3 nM; under setting [2], 86.8 nM.

Take “GAUCCACAUGAGGAUCACCCAUGUGAGGAUAUGAUACUAUGUACUUCGGUACAUAGUAUCAGAAGGCACGGGUC”: the “apparent Kd” value is, setting by setting: under setting [1], 84.1 nM; under setting [2], 206 nM.

Regarding “AGCGUCGGCACAGGAUAUGAGAUGCCGGCAGACAUGAGGAUCACCCAUGUAAGCGAACCAGGCAGUCAGAAGGGUGAUCGACAA”, the “apparent Kd” value came to 56.3 nM under setting [3] and 21.7 nM under setting [4].

Take “UUAUUUAUGUAAGGAUAUCGAUGAUAUACGCAUCCGACAUGAGGAUCACCCAUGUUUUAUUUUGUCGAGAAGGUACAUUGUCGG”: the “apparent Kd” value by setting is: under setting [3], 57.8 nM; under setting [4], 57.1 nM.

For “UGGUACUAGGGAGGAUAUGGGAAGAUACAUGAGGAUCACCCAUGUUUAAGAAUGCCGGGAGGCAACUAGAAGGCCCUAGUACCU”, the “apparent Kd” value under setting [3] was 478 nM and the “apparent Kd” value under setting [4] is 21.2 nM.

For “GUAUGACAAAGUCAUACCGCUCUGACAUGAGGAUCACCCAUGUAGGAUAUAUUAAUCAAAGAUUAAUAGAAGGACAUGUUUCUU”, the “apparent Kd” value by setting is: under setting [1], 35.3 nM; under setting [2], 79.3 nM.

For “CAUACACAUGAGGAUCACCCAUGUGAGGAUAUGCGUACGUUGUCCGUAGGCGACGUGCGCAGAAGGCGCUUGGU”, the “apparent Kd” value under setting [1] worked out at 57.1 nM and the “apparent Kd” value under setting [2] came out at 68.6 nM.

In the case of “GUUAAUUAGUGAGGAUAUACAGUAUUUAAUACUGUAGAAGGCACAAUCCUCAAGACAUGAGGAUCACCCAUGUGAUAAUAAGAU”, the “apparent Kd” value reads like this: under setting [1], 54.4 nM; under setting [2], 203 nM.

For the origin of these results see the EternaBench riboswitch data.
